Here are results for five compounds from ChEMBL document CHEMBL1147349, “Bisamides from Aglaia species: structure analysis and potential to reverse drug resistance with cultured cells” (1993).

Format in all cases: functional
One test deals with ZR-75-1. The test is described as follows: Cytotoxicity against human ZR-75-1 cells. The settings on record: read-out: ED50 (the source's name). The essentials: (§1)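 Human cancer cell lines were cultured with the test compounds at concentrations up to 20 µg/ml. The read-out was cell survival, expressed as ED50.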
Test [1] can be described thus: Cytotoxicity against vinblastine-resistant human KBV1 cells by dose-response study in presence of 1 ug/ml vinblastine. Conditions: KB-V1, read-out: ED50 (the source's name). The essentials: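 The resistant KB-V1 line, normally kept in vinblastine (1 µg/ml), was exposed to the test compounds up to 20 µg/ml. Vinblastine at 1 µg/ml was present in the culture medium during treatment. The read-out was cell survival, expressed as ED50.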

A short description of test [2]: Cytotoxicity against human LUC1 cells. The settings on record: read-out: ED50 (the source's name). The method in brief: as §1
A short description of test [3]: Cytotoxicity against vinblastine-resistant human KBV1 cells. Conditions: KB-V1, read-out: ED50 (the source's name). The method in brief:
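KB-V1 cells are routinely maintained in vinblastine (1 µg/ml) to keep the drug-resistant phenotype. For this test they were cultured with the test compounds without vinblastine, at concentrations up to 20 µg/ml. The read-out was cell survival, expressed as ED50.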

For the next test, the system named is KB. In words: Cytotoxicity against human KB cells. Conditions: read-out: ED50 (the source's name). The essentials:
as §1

A short description of test [4]: Cytotoxicity against human Col1 cells. Conditions: read-out: ED50 (the source's name). The method in brief:
as §1

Test [5] in a line: Cytotoxicity against human BCA1 cells. Conditions: read-out: ED50 (the source's name). The method in brief:
as §1

Another test concerns HT-1080. In words: Cytotoxicity against human HT1080 cells. Conditions: read-out: ED50 (the source's name). The method in brief:
as §1

Another test relates to A-431. In words: Cytotoxicity against human A431 cells. Conditions: read-out: ED50 (the source's name). The essentials: as §1
A further test concerns LNCaP. The test is described as follows: Cytotoxicity against human LNCAP cells. The settings on record: read-out: ED50 (the source's name). The essentials: as §1
The next test deals with SK-MEL-2. In words: Cytotoxicity against human SK-MEL-2 cells. The settings on record: read-out: ED50 (the source's name). The essentials:
as §1

Converted amounts (≈) assume the structure as drawn. A value given as a limit tells only on which side of the number the result lay.

As to `CC[C@H](C)C(=O)N[C@@H]1CCCN1C(=O)/C=C/c1ccccc1`, the EC50 was over 20 mg/L with ZR-75-1; 4.2 mg/L in test [1]; over 20 mg/L in [2]; over 20 mg/L in test [3]; over 20 mg/L in the test on KB; over 20 mg/L in test [4]. For the same compound, the EC50 (in test [5]; in the test on HT-1080; in the test on A-431; in the test on LNCaP; in the test on SK-MEL-2) was over 20 mg/L in each case.
Take `CC[C@H](C)C(=O)N[C@H]1CCCN1C(=O)/C=C/c1ccccc1` [ODORINE]: the EC50 is over 20 mg/L in the test with ZR-75-1; 6.4 mg/L in [1]; over 20 mg/L in test [2]; over 20 mg/L in test [3]; over 20 mg/L with KB; over 20 mg/L in [4]. The EC50 (in test [5]; in the test with HT-1080; in the test with A-431; in the test on LNCaP; in the test with SK-MEL-2) was over 20 mg/L throughout.
`CC(C)C(=O)N[C@H]1CCCN1C(=O)/C=C/c1ccccc1` [PIRIFERINE]: the EC50 in the test on ZR-75-1 is over 20 mg/L; in test [1], 8.5 mg/L; in [2], over 20 mg/L; in [3], 10 mg/L (≈ 34.9 µM); in the test on KB, over 20 mg/L; in [4] it was over 20 mg/L. For the same compound, the EC50 (in test [5]; in the test with HT-1080; with A-431; in the test on LNCaP; with SK-MEL-2) was over 20 mg/L in each case.
In the case of `O=C(/C=C/c1ccccc1)NCCCCNC(=O)c1ccccc1` [PYRAMIDATINE], the EC50 (in the test with ZR-75-1; in test [1]; in test [2]; in test [3]; with KB; in test [4]) was over 20 mg/L throughout. For the same compound, the EC50 (in [5]; in the test with HT-1080; in the test with A-431; in the test with LNCaP; in the test on SK-MEL-2) was over 20 mg/L each time.
On to `CC[C@]1(O)C[C@@H]2CN(CCc3c([nH]c4ccccc34)[C@@](C(=O)OC)(c3cc4c(cc3OC)N(C)[C@H]3[C@@](O)(C(=O)OC)[C@H](OC(C)=O)[C@]5(CC)C=CCN6CC[C@]43[C@@H]65)C2)C1` [VINBLASTINE], for which the EC50 was found to be 2.6 mg/L (≈ 3.21 µM) in [3] and 0.002 mg/L (≈ 0.00247 µM) with KB.
